In ChEMBL document CHEMBL3045252, “Stereoselective syntheses of all stereoisomers of lariciresinol and their plant growth inhibitory activities” (J Agric Food Chem, 2011):

Assays:
Lactuca sativa [1] = assay: Plant growth regulatory activity in lettuce Lactuca sativa (lettuce) assessed as inhibition of root growth at 1 mM at 20 degC measured after 3 days; type: functional; settings: 72 h, read-out: GI
Procedure, shortened: (§1)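 Paper was treated with acetone solution and dried, then 3 mL water added to a final 1 × 10^-3 M. Sealed dishes kept dark at 20 °C. Root and shoot lengths expressed as growth relative to the negative control. Mean ± SEM. One-way ANOVA with Tukey post-test.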

Lactuca sativa [2] = assay: Plant growth regulatory activity in lettuce Lactuca sativa (lettuce) assessed as inhibition of shoot length at 1 mM at 20 degC measured after 3 days; type: functional; settings: 72 h, read-out: GI; procedure, shortened: as §1
Lolium multiflorum [3] = assay: Plant growth regulatory activity in Lolium multiflorum (Italian ryegrass) assessed as inhibition of root growth at 1x10'-3 M at 20 degC measured after 5 days; type: functional; settings: 120 h, read-out: GI
Procedure, shortened: (§2)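 Paper was pre-wetted with 500 μL acetone solution (6.0 × 10^-3 to 6.0 × 10^-8 M) and dried, then 3 mL water added to a final 1.0 × 10^-3 to 1.0 × 10^-8 M. Sealed dishes kept dark at 20 °C. Root and shoot lengths read against a negative control. Mean ± SEM; three experiments below 10^-3 M. One-way ANOVA with Tukey post-test.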

Lolium multiflorum [4] = assay: Plant growth regulatory activity in Lolium multiflorum (Italian ryegrass ) assessed as inhibition of shoot length at 1x10'-3 M at 20 degC measured after 5 days; type: functional; settings: 120 h, read-out: GI; procedure, shortened: as §2
Lolium multiflorum [5] = assay: Inhibition of seed germination in Lolium multiflorum (Italian ryegrass) seed assessed as seed germination rate (reference value: 90.3 +/- 1.40%); type: functional
Lolium multiflorum [6] = assay: Plant growth regulatory activity in Lolium multiflorum (Italian ryegrass) assessed as stimulation of root growth up to 10'--4 to 10^-7 M at 20 degC measured after 5 days; type: functional; procedure, shortened: as §2
Lolium multiflorum [7] = assay: Inhibition of germination in Lolium multiflorum (Italian ryegrass) seed assessed as growth rate of germinated grass root; type: functional
Lolium multiflorum [8] = assay: Toxicity in italian ryegrass Lolium multiflorum (Italian ryegrass) assessed as adverse effect up to 10^-7 M; type: organism-based; settings: in vivo
Lolium multiflorum [9] = assay: Plant growth regulatory activity in Lolium multiflorum (Italian ryegrass) assessed as inhibition of shoot length at 1 mM at 20 degC measured after 5 days; type: functional; settings: 120 h, read-out: GI; procedure, shortened: as §2

| Structure (SMILES) | inhibition of growth at 1000 µM (Lactuca sativa [1]) [%] | inhibition of growth at 1000 µM (Lactuca sativa [2]) [%] | inhibition of growth at 1000 µM (Lolium multiflorum [3]) [%] | inhibition of growth at 1000 µM (Lolium multiflorum [4]) [%] | inhibition (INH) (Lolium multiflorum [5]) [%] | Activity (Lolium multiflorum [6]) [%] | inhibition (INH) (Lolium multiflorum [7]) [%] | Activity (Lolium multiflorum [8]) | inhibition of growth at 1000 µM (Lolium multiflorum [9]) [%] |
| --- | --- | --- | --- | --- | --- | --- | --- | --- | --- |
| COc1cc(C[C@@H]2CO[C@H](c3ccc(O)c(OC)c3)[C@@H]2CO)ccc1O | -20.7 | -1.6 | -30 | < 23 |  |  |  |  |  |
| COc1cc(C[C@H]2CO[C@H](c3ccc(O)c(OC)c3)[C@@H]2CO)ccc1O | -20.7 | -1.6 | -48.2 |  | 72.5 | 20 | -35.4 |  |  |
| COc1cc(C[C@@H]2CO[C@@H](c3ccc(O)c(OC)c3)[C@H]2CO)ccc1O |  | -32.3 |  |  |  |  |  |  |  |
| COc1cc(C[C@H]2CO[C@@H](c3ccc(O)c(OC)c3)[C@@H]2CO)ccc1O | -20.7 | -1.6 |  |  |  |  |  | Non-toxic |  |
| COc1cc(C[C@@H]2CO[C@H](c3ccc(O)c(OC)c3)[C@H]2CO)ccc1O | -20.7 | -1.6 |  |  |  |  |  | Non-toxic |  |
| COc1cc(C[C@H]2CO[C@@H](c3ccc(O)c(OC)c3)[C@H]2CO)ccc1O | -20.7 | -1.6 | -30 | < 23 |  |  |  |  |  |
| COc1cc(C[C@@H]2CO[C@@H](c3ccc(O)c(OC)c3)[C@@H]2CO)ccc1O [(-)-Lariciresinol] | -8.2 | -13.3 | -44.3 |  | 80 |  | -57.2 |  | -17.1 |
| COc1cc(C[C@H]2CO[C@H](c3ccc(O)c(OC)c3)[C@H]2CO)ccc1O [LARICIRESINOL] | -14.4 | -22 | -29.3 |  | 72.5 |  | -40.7 |  |  |
